What was measured:
tobacco BY-2 cells = test: Peptide-mediated Citrine transduction; format: cell-based, Nicotiana tabacum; settings: for Citrine internalization into BY-2 cells at lower peptide concentrations: 9 nM–9 μM peptide (low concentrations), Figure S2; for Citrine fluorescence in the nuclei of BY-2 cells: 1 h incubation
Outline: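 Exponentially growing BY-2 cells (OD600 0.5) mixed in a glass-bottom dish with Citrine plus peptide, or with individual peptide domains as controls, for 1 h at 26 °C. Citrine-only cells served as control. Uptake was imaged directly by confocal microscopy at Ex/Em 488/515–580 nm.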

C. reinhardtii cells [1] = test: Colony formation viability assay, C. reinhardtii; format: cell-based, Chlamydomonas reinhardtii; settings: for Cell death in C. reinhardtii (colony formation assay): 2.5 μM peptide, 20 min in TAP medium with 40 mM sucrose, n = 3, Figure 2C
Outline: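 Log-phase Chlamydomonas reinhardtii wild-type cc125+ (2 days after subculture, grown in TAP at 23 °C under constant light) exposed to peptide (39 nM–2.5 μM) for 20 min in TAP with 40 mM sucrose. Cells washed, plated on TAP agar, colonies counted. Viability = colonies with peptide ÷ colonies without. Three biological replicates, mean ± SD.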

M. polymorpha sporelings [2] = test: Evans blue viability assay, M. polymorpha sporelings; format: cell-based, Marchantia polymorpha; settings: 1 h at 22 °C, n = 4, Figure 2A
Outline: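 Marchantia polymorpha sporelings (Tak-1 × Tak-2 cross, held 4 days in water) incubated with peptide for 1 h at 22 °C, then stained with Evans blue 150 μg/mL. Stained (dead) and unstained (live) cells counted; viability taken from live/dead ratio. Boiled sporelings (95 °C, 10 min) served as 100% dead. Four biological replicates, mean ± SE, Dunnett's T3 versus 0 μM.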

C. reinhardtii cells [3] = test: Peptide-mediated Citrine transduction; format: cell-based, Chlamydomonas reinhardtii; settings: 156 nM peptide, Citrine 100 μg/mL, 20 min (b14 says 3 h), CLSM, Figure 2D
Outline: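 Log-phase Chlamydomonas cells suspended in TAP containing 156 nM peptide, 100 μg/mL Citrine and 40 mM sucrose, for 20 min. Cells washed and mounted on slides; Citrine-only cells served as control. Confocal imaging: Citrine at Ex/Em 488/520–550 nm, chlorophyll at 488/660–720 nm.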

E. gracilis cells [4] = test: Peptide-mediated Citrine transduction; format: cell-based, Euglena gracilis; settings: 9 μM peptide, Citrine 100 μg/mL, 3 h at 26 °C, CLSM, Figure 2D
Outline: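 Euglena suspension (OD730 0.23) exposed to Citrine with or without peptide in culture medium in a 96-well plate, 3 h at 26 °C, shaking at 100 rpm. Confocal imaging: Citrine at Ex/Em 488/520–550 nm, chlorophyll at 488/660–720 nm.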

E. gracilis cells [5] = test: Evans blue viability assay, E. gracilis; format: cell-based, Euglena gracilis; settings: 9 nM–90 μM peptide, 3 h at 26 °C, n = 3, Figure 2C
Outline: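 Euglena gracilis was grown in CM medium pH 3.5 (26 °C, 100 rpm) to OD730 0.23, then incubated with peptide (9 nM–90 μM) for 3 h at 26 °C. Cells pelleted and stained with Evans blue 150 μg/mL for 20 min, washed three times, then live and dead cells counted microscopically. Viability = live/dead ratio relative to untreated cells. Three biological replicates, mean ± SD.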

O. sativa calli [6] = test: Evans blue viability assay, O. sativa calli; format: cell-based, Oryza sativa; settings: 1 h, vacuum/compression infiltration, n = 4, Figure 2A, particularly dTat-Sar-EED5
A. thaliana cotyledons [7] = test: Evans blue viability assay, A. thaliana cotyledons; format: cell-based, Arabidopsis thaliana; settings: 1 h, vacuum/compression infiltration, n = 4, Figure 2A, particularly dTat-Sar-EED5
M. polymorpha sporelings [8] = test: Peptide-mediated Citrine transduction; format: cell-based, Marchantia polymorpha; settings: 90 μM peptide, Citrine 200 μg/mL, 1 h at 22 °C, CLSM, Figure 2B
Outline: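 Sporelings incubated 1 h at 22 °C in solution with 90 μM peptide and 200 μg/mL Citrine; Citrine alone served as control. Time-gated confocal detection (0.5–12.0 ns) at Ex/Em 510/546–566 nm.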

[9] = test system: tobacco (Nicotiana tabacum) Bright Yellow-2 (BY-2) cells; test: Evans blue cell viability assay, BY-2 cells; format: cell-based
O. sativa calli [10] = test: Peptide-mediated Citrine transduction; format: cell-based, Oryza sativa; settings: 90 μM peptide, Citrine 200 μg/mL, CLSM, Figure 2B
Outline: (§1)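 Col-0 cotyledons (seedlings 7–9 days) or Nipponbare calli (1 week on N6D, 30 °C, constant light) vacuum/compression-infiltrated with 200 μg/mL Citrine, with 90 μM peptide or alone as control. Incubation 1 h: cotyledons at 22 °C, calli at 30 °C. Washed twice with 1/2 MS plus 1% sucrose; confocal imaging at Ex/Em 488/515–560 nm.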

A. thaliana cotyledons [11] = test: Peptide-mediated Citrine transduction; format: cell-based, Arabidopsis thaliana; settings: 90 μM peptide, Citrine 200 μg/mL, CLSM, Figure 2B
Outline: as §1

[12] = test system: A. thaliana root epidermal cells; test: FM4-64 uptake into A. thaliana roots; format: cell-based, Arabidopsis thaliana; settings: dTat-Sar-EED4 30 μM, FM4-64 10 μM, Figure 4B
Outline: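 Roots of Col-0 seedlings (7–9 days) pretreated 30 min at 25 °C in 1/2 MS with 0.6% v/v DMSO or 30 μM ES9-17. FM4-64 (10 μM) then added, ± peptide, for 30 min at 25 °C in the dark. Confocal imaging at Ex/Em 488/620–680 nm. Mean intensity of manually segmented whole cytoplasm was divided by that of the apical plasma membrane, for more than 100 cells from 8 roots.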

[13] = 90 μM peptide, Citrine 100 μg/mL, CLSM, Figure 1D

Substance	Cell death in C. reinhardtii (colony formation assay) (C. reinhardtii cells [1])	Cell death in M. polymorpha sporelings (M. polymorpha sporelings [2])	Cytotoxicity toward E. gracilis (E. gracilis cells [5])	Concentrations at which toxic to O. sativa calli (O. sativa calli [6]) [µM]	Citrine internalization into BY-2 cells at lower peptide concentrations (tobacco BY-2 cells; CLSM)	Citrine fluorescence in the nuclei of BY-2 cells (tobacco BY-2 cells; [13])	Concentrations at which toxic to A. thaliana cotyledons (A. thaliana cotyledons [7]) [µM]	also measured
(Sar)6-GFWFG [Sar-EED5]	–	–	–	–	–	–	–	Citrine uptake by BY-2 cells with individual peptide domains (tobacco BY-2 cells; 90 μM of each peptide domain, 1 h, Citrine 100 μg/mL, CLSM, Figure 1D): did not show Citrine uptake
rrrqrrkkr-(Sar)6-GFWFG [dTat-Sar-EED5]	induced severe cell death	did not cause severe cell death	Neither peptide exhibited cytotoxicity	≥ 90	negligible Citrine uptake	detected Citrine fluorescence in the nuclei of some cells	≥ 90	Citrine internalization into C. reinhardtii (C. reinhardtii cells [3]): Citrine was internalized; Citrine internalization into E. gracilis (E. gracilis cells [4]): Citrine was internalized
rrrqrrkkr-(Sar)6-GWWG [dTat-Sar-EED4]	induced severe cell death	did not cause severe cell death	Neither peptide exhibited cytotoxicity	≥ 90	no Citrine internalization was observed	detected Citrine fluorescence in the nuclei of some cells	≥ 90	Citrine internalization into M. polymorpha sporelings (M. polymorpha sporelings [8]): Citrine internalization was observed; Toxicity to C. reinhardtii cells compared between the two peptides (C. reinhardtii cells [1]; concentrations of 156 nM or more, 20 min, colony formation assay, Figure 2C): slightly more toxic; Cytotoxicity to BY-2 cells after prolonged treatment ([9]; 90 μM for up to 48 h, n = 3, Figure S1): did not result in significant cytotoxicity; Toxicity to BY-2 cells compared between the two peptides ([9]; 1 h treatment, 9 μM to 9 mM, Figure 1B): less toxic than dTat-Sar-EED5; Transfer of Citrine to the nucleus in O. sativa calli (O. sativa calli [10]; 1 h): such behavior was not detected; Citrine internalization into O. sativa calli (O. sativa calli [10]; 1 h at 30 °C): Citrine internalization was observed; Citrine internalization into BY-2 cells, time-lapse CLSM (tobacco BY-2 cells; 90 μM peptide, Citrine 100 μg/mL, Figure 1C, Movies S1, S2): rapid internalization of Citrine into BY-2 cells within a few minutes; Transfer of Citrine to the nucleus in A. thaliana cotyledon cells (A. thaliana cotyledons [11]; 1 h): appeared to be transferred to the nucleus; Citrine internalization into A. thaliana cotyledons (A. thaliana cotyledons [11]; 1 h at 22 °C): Citrine internalization was observed; Enhancement of FM4-64 uptake, DMSO-treated samples ([12]; DMSO 0.6% v/v): slight; Enhancement of FM4-64 uptake, ES9-17-treated samples ([12]; ES9-17 30 μM): more pronounced

— paper PMC8790739 (JACS Au, 2022)
